Square brackets hold non-standard residues; d marks the D form. Peptide text beside a SMILES is read from it. Dap = NC[C@H](N)C(=O)O
Key:
[1] = target: Melanocortin receptor 3 (Mus musculus) (UniProt P33033); assay: Agonist activity at mouse MC3R expressed in HEK293 cells assessed as increase in forskolin-induced cAMP accumulation at 100 uM preincubated for 2 hrs followed by biotinylated cAMP addition and subsequent incubation for 2 hrs by AlphaScreen assay relative to NDP-MSH; type: functional, cell-based
Sequence of Melanocortin receptor 3 (Mus musculus) (P33033 whole entry): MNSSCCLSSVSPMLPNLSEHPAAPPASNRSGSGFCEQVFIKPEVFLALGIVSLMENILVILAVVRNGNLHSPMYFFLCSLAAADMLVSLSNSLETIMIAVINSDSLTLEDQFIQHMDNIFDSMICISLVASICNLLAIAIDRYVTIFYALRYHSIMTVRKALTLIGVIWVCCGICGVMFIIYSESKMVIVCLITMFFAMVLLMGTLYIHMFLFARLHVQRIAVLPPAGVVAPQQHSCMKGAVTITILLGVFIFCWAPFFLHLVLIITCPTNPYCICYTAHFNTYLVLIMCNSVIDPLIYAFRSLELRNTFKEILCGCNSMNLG
Method in brief: (§1)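 HEK293 cells stably expressing mouse MC1R, MC3R, MC4R or MC5R, at 70-90% confluence, were detached with Versene at 37 °C and plated at 10,000 cells/well. Stimulation buffer was HBSS with 5 mM HEPES, 0.5 mM IBMX and 0.1% BSA, pH 7.4, plus anti-cAMP acceptor beads. Peptide from 10^-2 M DMSO stock was added and incubated 2 hr in the dark at room temperature. Forskolin at 10^-4 M was the reference stimulus.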

Mus musculus [2] = organism: Mus musculus; assay: Selectivity ratio of EC50 for mouse MC3R to EC50 for mouse MC1R
Mus musculus [3] = organism: Mus musculus; assay: Selectivity ratio of EC50 for mouse MC4R to EC50 for mouse MC3R
Mus musculus [4] = organism: Mus musculus; assay: Selectivity ratio of EC50 for mouse MC3R to EC50 for mouse MC5R
Mus musculus [5] = organism: Mus musculus; assay: Selectivity ratio of EC50 for mouse MC3R to EC50 for mouse MC4R
Melanocortin receptor 3 = Melanocortin receptor 3 (Mus musculus, UniProt P33033); assay: Agonist activity at mouse MC3R expressed in HEK293 cells assessed as increase in forskolin-induced cAMP accumulation preincubated for 2 hrs followed by biotinylated cAMP addition and subsequent incubation for 2 hrs by AlphaScreen assay; type: functional, cell-based; method in brief: as §1
Sequence of Melanocortin receptor 3 (P33033 whole entry): as above

[6] = target: Melanocortin receptor 4 (Mus musculus) (UniProt P56450); assay: Agonist activity at mouse MC4R expressed in HEK293 cells assessed as increase in forskolin-induced cAMP accumulation at 100 uM preincubated for 2 hrs followed by biotinylated cAMP addition and subsequent incubation for 2 hrs by AlphaScreen assay relative to NDP-MSH; type: functional, cell-based; method in brief: as §1
Sequence of Melanocortin receptor 4 (Mus musculus) (P56450 whole entry): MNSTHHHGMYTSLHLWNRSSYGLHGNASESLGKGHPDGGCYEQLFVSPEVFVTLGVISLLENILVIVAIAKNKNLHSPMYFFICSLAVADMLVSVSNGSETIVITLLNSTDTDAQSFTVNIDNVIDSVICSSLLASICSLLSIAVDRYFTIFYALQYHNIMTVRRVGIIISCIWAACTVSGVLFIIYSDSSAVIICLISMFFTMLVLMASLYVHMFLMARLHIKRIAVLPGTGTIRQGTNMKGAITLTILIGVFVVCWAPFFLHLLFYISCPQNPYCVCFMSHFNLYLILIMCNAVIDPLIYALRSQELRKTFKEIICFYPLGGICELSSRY

[7] = target: Melanocortin receptor 3 (Homo sapiens) (UniProt P41968); assay: Agonist activity at human MC3R expressed in CHO cells assessed as increase in IBMX-induced cAMP accumulation at 10 uM after 45 mins by [125I]cAMP flash plate assay relative to MT-2
Sequence of Melanocortin receptor 3 (Homo sapiens) (P41968 whole entry, looked up): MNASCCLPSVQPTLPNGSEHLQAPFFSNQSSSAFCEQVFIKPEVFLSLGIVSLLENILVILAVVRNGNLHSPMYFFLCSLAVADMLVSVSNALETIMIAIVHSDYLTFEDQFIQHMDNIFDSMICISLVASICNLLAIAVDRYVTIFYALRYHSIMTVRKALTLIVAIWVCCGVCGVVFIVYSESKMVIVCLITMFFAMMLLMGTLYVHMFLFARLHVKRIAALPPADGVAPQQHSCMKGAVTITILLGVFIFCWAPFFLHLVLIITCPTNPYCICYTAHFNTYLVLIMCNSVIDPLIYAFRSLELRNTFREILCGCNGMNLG

Melanocortin receptor 5 = Melanocortin receptor 5 (Mus musculus, UniProt P41149); assay: Agonist activity at mouse MC5R expressed in HEK293 cells assessed as increase in forskolin-induced cAMP accumulation preincubated for 2 hrs followed by biotinylated cAMP addition and subsequent incubation for 2 hrs by AlphaScreen assay; type: functional, cell-based; method in brief: as §1
Sequence of Melanocortin receptor 5 (P41149 whole entry): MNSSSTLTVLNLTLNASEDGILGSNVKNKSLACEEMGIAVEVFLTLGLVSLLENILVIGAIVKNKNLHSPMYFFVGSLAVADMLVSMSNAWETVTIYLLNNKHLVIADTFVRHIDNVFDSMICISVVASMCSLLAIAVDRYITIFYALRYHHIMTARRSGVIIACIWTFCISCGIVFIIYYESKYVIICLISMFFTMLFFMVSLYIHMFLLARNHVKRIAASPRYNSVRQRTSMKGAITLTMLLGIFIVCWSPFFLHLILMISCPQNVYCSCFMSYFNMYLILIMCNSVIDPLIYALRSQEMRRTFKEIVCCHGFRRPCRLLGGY

[8] = target: Melanocyte-stimulating hormone receptor (Mus musculus) (UniProt Q01727); assay: Agonist activity at mouse MC1R expressed in HEK293 cells assessed as increase in forskolin-induced cAMP accumulation at 100 uM preincubated for 2 hrs followed by biotinylated cAMP addition and subsequent incubation for 2 hrs by AlphaScreen assay relative to NDP-MSH; type: functional, cell-based; method in brief: as §1
Sequence of Melanocyte-stimulating hormone receptor (Mus musculus) (Q01727 whole entry, looked up): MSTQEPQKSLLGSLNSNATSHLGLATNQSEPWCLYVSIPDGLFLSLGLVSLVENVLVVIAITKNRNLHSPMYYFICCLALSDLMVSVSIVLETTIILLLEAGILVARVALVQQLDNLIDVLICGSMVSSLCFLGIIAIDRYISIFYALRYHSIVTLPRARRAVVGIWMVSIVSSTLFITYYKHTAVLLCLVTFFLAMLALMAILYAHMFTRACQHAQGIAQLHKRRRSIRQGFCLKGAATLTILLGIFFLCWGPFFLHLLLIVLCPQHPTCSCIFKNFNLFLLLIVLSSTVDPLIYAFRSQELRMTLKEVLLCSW

Mus musculus [9] = organism: Mus musculus; assay: Selectivity ratio of EC50 for mouse MC4R to EC50 for mouse MC1R
Mus musculus [10] = organism: Mus musculus; assay: Selectivity ratio of EC50 for mouse MC5R to EC50 for mouse MC1R
[11] = target: Melanocortin receptor 5 (Mus musculus) (UniProt P41149); assay: Agonist activity at mouse MC5R expressed in HEK293 cells assessed as increase in forskolin-induced cAMP accumulation at 100 uM preincubated for 2 hrs followed by biotinylated cAMP addition and subsequent incubation for 2 hrs by AlphaScreen assay relative to NDP-MSH; type: functional, cell-based; method in brief: as §1
Sequence of Melanocortin receptor 5 (Mus musculus) (P41149 whole entry): as the sequence (P41149 whole entry) above

Row | Activity [1] [%] | Ratio EC50 (Mus musculus [2]) | Ratio EC50 (Mus musculus [4]) | Activity [6] [%] | other results | Structure (SMILES)
1 | 55 | > 100 | > 1000 | – | Ratio EC50 (Mus musculus [3]): > 100 | C[C@@H]1NC(=O)[C@H](CC(N)=O)NC(=O)[C@H](Cc2c[nH]c3ccccc23)NC(=O)[C@H](CCCNC(=N)N)NC(=O)[C@@H](Cc2ccccc2)NC(=O)[C@@H]2CCCN2C(=O)[C@H]2CCCN2C1=O (cyclo(P[dF]RWNA[dP]))
2 | – | – | – | – | Ratio EC50 (Mus musculus [5]): 23 | C[C@@H]1NC(=O)[C@H](CC(N)=O)NC(=O)[C@H](Cc2c[nH]c3ccccc23)NC(=O)[C@H](CCCNC(=N)N)NC(=O)[C@@H](Cc2ccccc2)NC(=O)[C@H](Cc2cnc[nH]2)NC(=O)[C@@H]2CCCN2C(=O)[C@H]2CCCN2C(=O)[C@H](Cc2ccccc2)NC1=O (cyclo(H[dF]RWNAF[dP]P))
3 | – | – | – | 50 | EC50 (Melanocortin receptor 3): > 100 µM | N=C(N)NCCC[C@@H]1NC(=O)[C@@H](Cc2ccccc2)NC(=O)[C@@H]2CCCN2C(=O)[C@H]2CCCN2C(=O)[C@H](Cc2c[nH]c3ccccc23)NC1=O (cyclo(P[dF]RW[dP]))
4 | 65 | > 100 | > 100 | – | – | N=C(N)NCCC[C@@H]1NC(=O)[C@@H](Cc2ccccc2)NC(=O)[C@H](Cc2cnc[nH]2)NC(=O)[C@@H]2CCCN2C(=O)[C@H]2CCCN2C(=O)[C@H](CN)NC(=O)[C@H](Cc2c[nH]c3ccccc23)NC1=O (cyclo(H[dF]RW[Dap][dP]P))
5 | – | – | – | – | Efficacy [7]: 12% | CCCC[C@H](NC(C)=O)C(=O)N[C@H]1CC(=O)NCCCC[C@@H](C(=O)N2CCC[C@H]2C(=O)N[C@H](C(N)=O)C(C)C)NC(=O)[C@H](Cc2c[nH]c3ccccc23)NC(=O)[C@H](CCCNC(=N)N)NC(=O)[C@@H](Cc2ccccc2)NC(=O)[C@@H]2CCCN2C1=O
6 | – | > 500 | – | 35 | EC50 (Melanocortin receptor 3): > 100 µM; EC50 (Melanocortin receptor 5): > 100 µM; Activity [8]: 75%; Ratio EC50 (Mus musculus [9]): > 500; Ratio EC50 (Mus musculus [10]): > 500 | N=C(N)NCCC[C@@H]1NC(=O)[C@@H](Cc2ccccc2)NC(=O)[C@@H]2CCCN2C(=O)[C@H]2CCCN2C(=O)[C@H](CN)NC(=O)[C@H](Cc2c[nH]c3ccccc23)NC1=O (cyclo(P[dF]RW[Dap][dP]))
7 | 70 | – | – | – | Activity [8]: 45% | C[C@@H]1NC(=O)[C@H](CN)NC(=O)[C@H](Cc2c[nH]c3ccccc23)NC(=O)[C@H](CCCNC(=N)N)NC(=O)[C@@H](Cc2ccccc2)NC(=O)[C@@H]2CCCN2C(=O)[C@H]2CCCN2C(=O)[C@H](Cc2ccccc2)NC1=O (cyclo(P[dF]RW[Dap]AF[dP]))
8 | 45 | > 100 | > 1000 | – | Ratio EC50 (Mus musculus [3]): > 300 | C[C@@H]1NC(=O)[C@H](CC(N)=O)NC(=O)[C@H](Cc2c[nH]c3ccccc23)NC(=O)[C@H](CCCNC(=N)N)NC(=O)[C@@H](Cc2ccccc2)NC(=O)[C@@H]2CCCN2C(=O)[C@H]2CCCN2C(=O)[C@H](Cc2ccccc2)NC1=O (cyclo(P[dF]RWNAF[dP]))
9 | – | > 2500 | – | 85 | EC50 (Melanocortin receptor 3): > 100 µM; Activity [11]: 25%; Activity [8]: 85% | N=C(N)NCCC[C@@H]1NC(=O)[C@@H](Cc2ccccc2)NC(=O)[C@@H]2CCCN2C(=O)[C@H]2CCCN2C(=O)[C@H](CC(N)=O)NC(=O)[C@H](Cc2c[nH]c3ccccc23)NC1=O (cyclo(P[dF]RWN[dP]))
10 | 70 | – | > 1000 | – | Ratio EC50 (Mus musculus [3]): > 300 | C[C@@H]1NC(=O)[C@H](CN)NC(=O)[C@H](Cc2c[nH]c3ccccc23)NC(=O)[C@H](CCCNC(=N)N)NC(=O)[C@@H](Cc2ccccc2)NC(=O)[C@@H]2CCCN2C(=O)[C@H]2CCCN2C1=O (cyclo(P[dF]RW[Dap]A[dP]))
11 | 60 | – | – | 65 | – | N=C(N)NCCC[C@@H]1NC(=O)[C@@H](Cc2ccccc2)NC(=O)[C@H](Cc2cnc[nH]2)NC(=O)[C@@H]2CCCN2C(=O)[C@H]2CCCN2C(=O)[C@H](Cc2c[nH]c3ccccc23)NC1=O (cyclo(H[dF]RW[dP]P))
12 | – | – | > 100 | – | Ratio EC50 (Mus musculus [5]): 25 | C[C@@H]1NC(=O)[C@H](CN)NC(=O)[C@H](Cc2c[nH]c3ccccc23)NC(=O)[C@H](CCCNC(=N)N)NC(=O)[C@@H](Cc2ccccc2)NC(=O)[C@H](Cc2cnc[nH]2)NC(=O)[C@@H]2CCCN2C(=O)[C@H]2CCCN2C1=O (cyclo(H[dF]RW[Dap]A[dP]P))
